Experimental data gathered from unrelated publications.
Target: MAP/microtubule affinity-regulating kinase 3 (MARK3, Homo sapiens, UniProt P27448)
Read-out: enzyme activity
Action: inhibitor

| SMILES | assay | conditions | remaining activity [%] |
| --- | --- | --- | --- |
| CC(C)(O)[C@H]1CC[C@H](Nc2ccc3ncc(-c4cccc(C(F)(F)F)c4)n3n2)CC1 |  | 1 µM | 101 |
| CC(C)(C)c1nc(-c2cccc(NS(=O)(=O)c3c(F)cccc3F)c2F)c(-c2ccnc(N)n2)s1 | radiometric | 1 µM | 96 |
| FC(F)c1nc2ccccc2n1-c1nc(N2CCOCC2)nc(N2CCOCC2)n1 |  | 10 µM | 94 |
| NS(=O)(=O)c1ccc(CNc2nc(Nc3cccc(NC(=O)N4CCCC4)c3)ncc2C2CC2)cc1 | radiometric | 1 µM | 112 |
| CC(C)(C)C(=O)c1sc(NC2CCCCC2)nc1N |  | 10 µM | 112 |
| COc1cc(Nc2cnc(C#N)c(O[C@H](C)CN(C)C)n2)ncc1-c1cnn(C)c1 | radiometric | 1 µM | 98 |
| CC(C)(C)c1nc2c(s1)c1nc(N)ncc1c1ccc(NS(=O)(=O)c3c(F)cccc3F)c(F)c12 | radiometric | 1 µM | 99 |
| Cn1c(=O)n(-c2ccc(C(C)(C)C#N)cc2)c2c3cc(-c4cnc5ccccc5c4)ccc3ncc21 |  | 10 µM | 100 |
| Brc1cnc(Nc2cccc(CN3CCOCC3)c2)nc1NCCc1c[nH]cn1 | radiometric | 1 µM | 16 |
| Nc1nc(NC2CCCCC2)sc1C(=O)c1ccccc1 |  | 10 µM | 100 |
| Cc1nn(CC(F)(F)F)cc1Nc1ncc(Br)c(NCc2ccc(S(N)(=O)=O)cc2)n1 | radiometric | 1 µM | 105 |
| O=C(Nc1cnn(-c2csc(C(=O)NC3COC3)c2)c1)Nc1c(F)cccc1Cl |  | 5 µM | 99.3 |
| NS(=O)(=O)c1ccc(CNc2ccnc(Nc3cccc(NC(=O)N4CCCC4)c3)n2)cc1 | radiometric | 1 µM | 115 |
| COc1cc(Cl)c(C(=O)N[C@@H](CN[C@H]2CC[C@@H](N)CC2)Cc2ccc(C#N)cc2)cc1-c1ccc(CN[C@H](C)c2ccc(C)cc2)o1 |  | 1 µM | 98 |
| Cc1sc(C(=O)NC2COC2)cc1-n1cc(NC(=O)Nc2c(F)cccc2Cl)cn1 |  | 10 µM | 102 |
| NS(=O)(=O)c1ccc(CNc2nc(Nc3cccc(CN4CCOCC4)c3)ncc2Br)cc1 | radiometric | 1 µM | 68 |
| Cc1ccc(C(=O)Nc2ccc(CN3CCN(C)CC3)c(C(F)(F)F)c2)cc1C#Cc1cnc2cccnn12 |  | 23.5 nM | 83 |
